The list is not random: actives were taken first. Their share in the collection is about 5.9%.
H69AR inhibit: blocks growth of human H69AR lung tumor cells; H69AR lung tumor viability, ATP luminescence, 72 h; stronger effect = lower value; viability, % at 10 µM; 85,000 tested, 6% active; AID 598;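 active means viability at or below 40%; inactive means viability above 40%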;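 further: multidrug resistant small cell line overexpressing MRP-1 efflux transporter; 100% = mean luminescence of untreated control wells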
PTK2B oligo ant: Pyk2 (human) oligomerization antagonism | Q14289 | Q293 cells, Pyk2 FERM NanoBiT luminescence; stronger effect = lower value | z-score (the deposit names both 25 µM and 10 µM) | 99,000 tested, 0.83% active | AID 1347419;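 active means Z-score of -3 or lower, scaled per plate to the spread of control and sample wells; inactive means z-score above -3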;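 further: negative z-score means lost luminescence so less FERM oligomerization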
Jurkat viability: cytotoxicity toward Jurkat cells; 56,000 tested, 1.2% active; inhibition, % at 4 µM; Jurkat E6.1 viability, ATP luminescence, 48 h;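 active means inhibition above the mean inhibition of all tested compounds plus 3 SD, cut at about 28% in these data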
HUVEC prolif 384: inhibitors of human endothelial cell proliferation; 86,000 tested, 1.1% active; viability, % at 10 µM (by protocol); HUVEC proliferation, CellTiter-Glo luminescence, 72 h; stronger effect = lower value;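 active means viability at or below 30%; inactive means viability above 30%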;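 further: 100% = median luminescence of DMSO-only cell control wells on each plate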
Fibroblast inh: blocks proliferation of human lung fibroblasts | AID 719 | viability, % at 10 µM | LL 47 human lung fibroblast viability, ATP luminescence; stronger effect = lower value | 85,000 tested, 1.1% active;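 active means viability at or below 50% in the single dose screen; inactive means viability above 50%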;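 further: compound exposure lasted 72 h before the ATP readout; 100% = median luminescence of untreated cell-only wells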
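Test system: LL 47 human lung fibroblasts / Incubation: 72 h compound exposure at 37 °C after overnight plating / Technique: luminescent ATP detection, CellTiter-Glo / Compound dosing: 0.1% DMSO in all compound wells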
MT1-MMP txn act: MT1-MMP promoter transcription activation. activation factor at 10 µM. 86,000 tested, 0.16% active. HT1080 MT1-MMP promoter luciferase reporter, luminescence, overnight; stronger effect = higher value;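 active means activation factor of at least 2 for MT1-MMP transcription at 10 µM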
* marks the source's active call; other numbers are inactive results; · = no result shown.

SMILES	H69AR inhibit	PTK2B oligo ant	Jurkat viability	HUVEC prolif 384	Fibroblast inh	MT1-MMP txn act
COc1cc(/C=C/C(=O)c2c(O)ccc3c(C)cc(=O)oc23)ccc1O	·	-3*	·	·	·	·
C#CCn1c(S(=O)(=O)Cc2ccccc2Cl)nc(-c2ccccc2)c1-c1ccccc1	·	-3.5*	·	·	·	·
COc1ccc(C(=O)Nc2sc3c(c2C(=O)NCc2ccco2)CCCC3)cc1OC	36*	-1.2	·	67	86	1.2
CCOC(=O)c1nn(-c2ccc(F)cc2)c2nc(-c3ccccc3)c(C#N)c(=O)n12	·	0.11	·	·	·	·
COC(=O)[C@@]1(Cc2ccc(OC)cc2)[C@H]2c3cc(C(=O)N4CCCC4)n(Cc4ccc(O)c(OC)c4)c3C[C@H]2CN1C(=O)c1ccccc1	·	·	·	·	·	1.2
CCOC(=O)c1ccc(NC(=O)CCc2nc(-c3ccc(C)cc3)no2)cc1	84	-0.78	14	30*	95	0.9
CC(=O)Nc1ccc(S(=O)(=O)NCC2CCC(C(=O)NCCC(C)C)CC2)cc1 (centres undefined)	96	0.12	-2	103	95	1.1
COc1ccc(C(=O)/C=C/c2ccccc2F)c(OC(=O)c2ccc([N+](=O)[O-])cc2)c1	·	-1.7	·	·	·	·
COc1ccc2c(c1)OCC1=C2CCC2(C)C(=O)CC=C12 (centres undefined)	11*	·	4	77	93	1.3
CCOc1ccc(S(=O)(=O)N2CCN(c3ccc(OC)cc3)CC2)c2cccnc12	35*	0.46	6	96	96	1.2
COc1ccc(-c2nc3ccccc3[nH]2)cc1	45	-0.53	·	64	64	·
COc1ccc(NC(=O)CCc2nc(-c3ccc(C)cc3)no2)cc1Cl	87	0.43	-8	73	92	1.3
CCCc1nc(SCc2ccc(Cl)cc2Cl)n[nH]1	108	-0.69	·	100	101	1.1
Cc1ccc(OCC(=O)Nc2ccc(-c3nc4ncccc4o3)cc2)c(C)c1	33*	1.4	-6	71	97	1
Cn1c(=O)oc2cc(S(=O)(=O)N3CCN(c4cccc(Cl)c4)CC3)ccc21	24*	0.29	1	63	82	1.1
COc1ccc(C2C3=C(Nc4ncnn42)c2ccccc2CCC3)cc1 (centres undefined)	86	-0.84	·	96	97	·
CCC(c1nnnn1CCc1ccccc1)N(Cc1ccco1)Cc1cc2cc(C)cc(C)c2[nH]c1=O (centres undefined)	26*	-0.44	8	82	83	1.2
Cc1ccc2c(c1)[nH]c1c(N3CCN(Cc4ccccc4)CC3)ncnc12	56	-2.8	34*	15*	92	1.1
CC(=O)CCN1CCOCC1	29*	0.05	·	96	90	1
CC1CCc2cc(F)ccc2N1C(=O)CSc1nnc2c3ccccc3n(C)c2n1 (centres undefined)	·	-2.2	·	·	·	·
COc1ccc(S(=O)(=O)Nc2ccc(O)c3ccccc23)cc1	1.8*	-2.3	19	2.3*	93	0.7
O=C(Nc1cccc(Cl)c1)OCc1cn(-c2ccc(Cl)cc2)nn1	·	0.41	·	·	·	·
CCCN1C(=O)c2ccccc2NC1c1ccc(OC)cc1OC (centres undefined)	104	-0.36	0	95	99	1.3
CN1CCN(c2ncnc3c2sc2nc(N4CCOCC4)c4c(c23)CCC4)CC1	97	·	·	86	100	1.1
Cc1ccc(C(=O)Nc2ccc3cn[nH]c3c2)cc1S(=O)(=O)N1CCCCC1	30*	-1.8	·	99	93	2.1*
SMILES	H69AR inhibit	PTK2B oligo ant	Jurkat viability	HUVEC prolif 384	Fibroblast inh	MT1-MMP txn act
COc1ccc(C2CC(c3ccccc3)n3nc(NC(=O)c4cccs4)nc3N2)cc1 (centres undefined)	67	-2.9	4	97	95	1
COc1ccc(OC)c(C2=NOC(C(=O)Nc3cc(C)nn3-c3ccccc3)C2)c1 (centres undefined)	·	·	-12	·	·	·
O=C1CC(NC23CC4CC(CC(C4)C2)C3)C(=O)N1c1ccc2c(c1)OCO2 (centres undefined)	94	-0.61	6	97	102	1.2
CN=C1S/C(=C\c2cccn2-c2cccc(Br)c2)C(=O)N1C	82	·	·	86	94	1.1
C=CCn1c(SCC(=O)Nc2sccc2C(N)=O)nc2sc(C)c(C)c2c1=O	46	-2.3	-6	60	66	1.1
CCc1cccc2c(C(=O)COC(=O)c3nn(C)c(=O)c4ccccc34)c[nH]c12	81	-2.4	·	94	104	1.3
Cc1cc(C)c(NC(=O)CN2C(=O)NC3(CCCCC3)C2=O)c(Cl)c1	29*	-0.14	-6	81	88	1
CCC1Oc2nc(SC)nnc2-c2ccccc2N1C(=O)c1ccccc1 (centres undefined)	25*	-1.5	-4	91	84	1.1
COc1cccc(/C=N/NC(=O)CCCc2ccc(OC)c(C)c2)c1	·	-0.49	·	·	·	·
COC(=O)c1[nH]c2cc(C)ccc2c1NC(=O)CN1CCN(c2ccccc2OC)CC1	·	-0.69	8	·	·	1
CN(CCCCCCCCC(=O)/C=N/O)Cc1ccccc1	24*	0.75	·	88	96	1.2
CC(=O)Oc1cccc(/C=c2\sc3nc(-c4ccco4)nn3c2=O)c1	11*	1.3	-7	73	93	1.4
COc1ccc(-c2cc(C(F)F)n3ncc(C(=O)N4CCN5CCCC5C4)c3n2)cc1 (centres undefined)	38*	0	·	98	97	·
N#CCc1ccc(C(=O)c2ccccc2)s1	·	0.75	·	·	·	·
Cn1c(/C(C#N)=C(\O)COc2ccc3ccccc3c2)nc2ccccc21	12*	0.64	2	58	84	1.1
COCCCNc1c2c3c(cccc3[nH]c1=O)C(=O)c1ccccc1-2	18*	·	·	46	64	1
CCCCCCCCNC(=O)C(CCC(=O)OCc1ccccc1)NC(C)=O (centres undefined)	110	0.85	·	89	104	1.4
Cc1cc(C(=O)N2CCN(Cc3ccccc3)CC2)on1	98	·	·	87	92	·
c1ccc2c(N3CCCCC3)nc(N3CCCC3)nc2c1	·	-0.31	7	·	·	1.1
CCCCn1c(SCc2nc3ccccc3s2)nc2cc(S(N)(=O)=O)ccc21	16*	-1.6	·	78	93	1.1
CN(C)CCCNS(=O)(=O)c1cc(Cl)ccc1Cl	100	-0.52	4	110	101	1.1
CCOc1ccccc1-c1nc(C(N)=O)c2[nH]c(=O)n(-c3cccc(C)c3)c2n1	33*	-1.8	0	91	94	1.1
Oc1ccccc1N=Nc1nc(-c2ccccc2)c(-c2ccccc2)[nH]1	·	-3.8*	·	·	·	·
C/C(=N/NS(=O)(=O)c1ccc(Cl)cc1)c1cccc(NC(=O)c2ccc(Cl)cc2Cl)c1	·	1.5	·	·	·	·

Source: PubChem BioAssay
